# Measurements from ChEMBL document CHEMBL1221400, “Synthesis, antimalarial activity, and cellular toxicity of new arylpyrrolylaminoquinolines” (Bioorg Med Chem, 2010).
# How the values were obtained:
# Plasmodium falciparum [1] = assay: Ratio of chloroquine IC50 to compound IC50 for chloroquine-sensitive Plasmodium falciparum D10
# [2] = Cytotoxicity against HMEC1 cells after 72 hrs by MTT assay; type: cell-based, HMEC-1; details: human
# How it was run: (§1)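 Cells were exposed to serial dilutions of compound for 72 h at 37 °C in 5% CO2. MTT was then added for another 3 h, and formazan was dissolved in SDS/DMF lysing buffer at pH 4.7. Absorbance was read at 550 nm against a 650 nm reference. […] Media: HMEC-1 in MCDB 131 with 10% FCS, EGF and hydrocortisone; K562 and WEHI 13 in RPMI 1640 with 10% FCS; HDF in DMEM with 10% FCS.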
# [3] = Cytotoxicity against human K562 cells after 72 hrs by MTT assay; type: cell-based
# How it was run: as §1
# Plasmodium falciparum [4] = assay: Antimalarial activity against chloroquine-sensitive Plasmodium falciparum D10 infected in human A+ RBC after 72 hrs by parasite LDH assay; type: functional, organism-based; details: D10, 72 h
# How it was run: (§2)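 P. falciparum (D10 CQ-sensitive; W2 CQ-resistant) kept at 5% hematocrit in human A+ red cells in RPMI 1640 with 1% AlbuMax, hypoxanthine, 20 mM Hepes and glutamine, at 37 °C under 1% O2/5% CO2/94% N2. Asynchronous cultures (1–1.5% parasitaemia, 1% final hematocrit) were exposed to serial dilutions (final DMSO <1%) for 72 h. pLDH activity was read at OD650. IC50 given as mean ± SD of ≥3 experiments run in duplicate.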
# Plasmodium falciparum [5] = assay: Antimalarial activity against chloroquine-resistant Plasmodium falciparum W2 infected in human A+ erythrocytes after 72 hrs by parasite LDH assay; type: functional, organism-based; details: W2, 72 h
# How it was run: as §2
# Plasmodium falciparum [6] = assay: Ratio of chloroquine IC50 to compound IC50 for chloroquine-resistant Plasmodium falciparum W2
# Plasmodium falciparum [7] = assay: Ratio of IC50 for chloroquine-resistant Plasmodium falciparum W2 to IC50 for chloroquine-sensitive Plasmodium falciparum D10
# [8] = Cytotoxicity against mouse WEHI13 cells after 72 hrs by MTT assay; type: cell-based
# How it was run: as §1
# [9] = Lipid accumulation ratio of the compound at pH 7.4; type: physicochemical
# [10] = Distribution coefficient, log D of the compound at pH 7.4; type: physicochemical; details: octanol/water
# [11] = Vacuolar accumulation ratio of the compound at pH 5.2; type: ADME
# [12] = Octanol-water partition coefficient, log P of the compound; type: physicochemical
# [13] = Cytotoxicity against HDF after 72 hrs by MTT assay; type: cell-based; details: human
# How it was run: as §1
# [14] = Inhibition of beta-hematin formation assessed as molar equivalents by BHIA assay relative to hemin; type: functional
SMILES,Ratio IC50 (Plasmodium falciparum [1]),CC50 at 72 h [2] [µM],CC50 at 72 h [3] [µM],IC50 (Plasmodium falciparum [4]) [µM],IC50 (Plasmodium falciparum [5]) [µM],Ratio IC50 (Plasmodium falciparum [6]),Ratio IC50 (Plasmodium falciparum [7]),CC50 at 72 h [8] [µM],Ratio [9],logD [10],Ratio [11],logP [12],CC50 at 72 h [13] [µM],IC50 [14] [equivalents]
CCN(CC)Cc1cc(-c2ccc(F)cc2)n(Nc2ccnc3cc(Cl)ccc23)c1C,0.5,18.6,2.36,0.0616,0.0798,5,1.3,3.02,–,–,–,–,–,–
Cc1c(CN2CCCC2)cc(-c2ccc(F)cc2)n1Nc1ccnc2cc(Cl)ccc12,0.8,10.1,1.66,0.0326,0.0781,5.7,2.4,2.71,2818.4,3.45,1548.8,4.86,–,–
Cc1c(CN2CCCC2)cc(-c2ccc(C(F)(F)F)cc2)n1Nc1ccnc2cc(Cl)ccc12,0.5,4.7,1.22,0.058,0.059,6.7,1,2.68,52480.8,4.72,912,5.28,–,–
CCN(CC)Cc1cc(-c2ccc(C)cc2)n(Nc2ccnc3cc(Cl)ccc23)c1C,0.6,7.05,–,0.0327,0.0554,6.4,1.7,3.65,–,–,–,–,10.3,–
Cc1ccc(-c2cc(CN3CCCC3)c(C)n2Nc2ccnc3cc(Cl)ccc23)cc1,0.6,7.15,–,0.0307,0.0658,5.4,2.1,4.48,8128.3,3.91,1862.1,5.19,13.2,0.45
CCN(CC)Cc1cc(-c2ccc(N)cc2)n(Nc2ccnc3cc(Cl)ccc23)c1C,0.5,–,–,0.0534,0.313,0.9,5.8,–,–,–,–,–,–,–
Cc1c(CN2CCCC2)cc(-c2ccc(N)cc2)n1Nc1ccnc2cc(Cl)ccc12,0.5,–,–,0.0431,0.455,0.5,10.6,–,107.1,2.03,16982.4,4.38,–,–
CCN(CC)Cc1cc(-c2ccc(Cl)cc2)n(CCCNc2ccnc3cc(Cl)ccc23)c1C,0.7,–,–,0.026,0.18,2.3,6.9,–,–,–,–,–,–,–
Cc1c(CN2CCCC2)cc(-c2ccc(Cl)cc2)n1CCCNc1ccnc2cc(Cl)ccc12,0.8,–,–,0.0227,0.243,1.7,10.7,–,223.9,2.35,24547.1,4.38,–,0.82
Cc1c(CN2CCCC2)cc(-c2ccc(Cl)cc2)n1Nc1ccnc2cc(Cl)ccc12,–,7.18,–,–,–,–,1.6,2.06,11481.5,4.06,1513.6,5.17,–,0.36
Cc1c(CN2CCCC2)cc(-c2ccccc2)n1Nc1ccnc2cc(Cl)ccc12,–,12.9,2.92,–,–,–,3.3,3.88,1905.5,3.28,1698.2,4.6,–,0.54
CCN(CC)Cc1cc(-c2ccccc2)n(Nc2ccnc3cc(Cl)ccc23)c1C,–,16.7,3.62,–,–,–,1.4,4.38,–,–,–,–,–,–
CCN(CC)Cc1cc(-c2ccc(Cl)cc2)n(Nc2ccnc3cc(Cl)ccc23)c1C,–,5.81,–,–,–,–,1.6,1.45,–,–,–,–,–,–
CCN(CC)CCCC(C)Nc1ccnc2cc(Cl)ccc12 (stereo unspecified) [CHLOROQUINE],–,> 32,> 25,–,–,–,–,> 38,–,–,–,–,> 38,1.27
